In article PMC3788622 (Journal of Medicinal Chemistry, 2013):
Entries after “also recorded” stand apart in the source; their conditions may differ.

Key:
male C57BL/6J mice [1] = test: Escalating single dose subcutaneous injections: animal weight and behavior; type: in vivo, mouse; conditions: single sc injection at 1, 3, and 10 mg/kg, observed 9 days
In short: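 Male C57BL/6J mice, 8 weeks old, were acclimatised 3 days after arrival. Groups of four received one sc dose of 1, 3 or 10 mg/kg in up to 200 μL 25% DMSO/saline. Doses were set by UV/vis using ε 69 500 M–1·cm–1 near 315 nm. Mice were weighed daily for 9 days, then sacrificed. Humane end point was visible duress or weight loss over 15% of starting weight.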

male C57BL/6J mice [2] = test: Histopathology after single subcutaneous injection; type: in vivo, mouse
In short: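 After the single sc dose (1, 3 or 10 mg/kg, 25% DMSO/saline, 9-day observation), two representative mice per group were fixed in 10% formalin. A veterinary pathologist examined cecum, duodenum, heart, ileum, kidney, liver, lung, pancreas, spleen and stomach, blinded to animal identity.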

male C57BL/6J mice [3] = test: Serum markers of liver and kidney damage after single subcutaneous injection; type: in vivo, mouse; conditions: single sc dose 1, 3, 10 mg/kg; dose stated in the value
In short: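 All mice from the single sc dose groups (1, 3, 10 mg/kg in 25% DMSO/saline, n = 4, 9-day observation) were bled retro-orbitally. Serum was obtained by centrifugation at 6000 rpm for 5 min. ALT, AST, total bilirubin, BUN and creatinine were measured externally, blinded to animal identity.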

male C57BL/6J mice [4] = test: Histopathology after multiple subcutaneous injections; type: in vivo, mouse; conditions: 1 mg/kg sc every 3 days, three injections
male C57BL/6J mice [5] = test: Serum markers of liver and kidney damage after multiple subcutaneous injections; type: in vivo, mouse; conditions: 1 mg/kg sc every 3 days, three injections
In short: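 Male C57BL/6J mice, 8 weeks old, were dosed in groups of three with 1 mg/kg sc every 3 days for three injections and sacrificed 2 days after the last. Weight was recorded on injection days and at the end point. Retro-orbital blood was spun at 6000 rpm for 5 min. Serum ALT, AST, total bilirubin, BUN and creatinine were assayed blinded.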

p53 [6] = test: p53 protein ELISA; type: cell-based; conditions: LNCaP cells, 10 μM, 72 h
In short: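 LNCaP cells were treated with 10 μM test compound for 72 h. Controls were DMSO vehicle and 1 μM doxorubicin for 24 h. RPB1 was measured with an RPB1-specific ELISA kit and total p53 with a pan-p53 ELISA kit, each following the kit instructions, in biological triplicates.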

p53 [7] = conditions: cited from earlier work
LNCaP xenografts = conditions: immunocompromised mice, three sc injections at 1 mg/kg; cited from earlier work

CN(CCCNC(=O)c1cccc(C(=O)O)c1)CCCNC(=O)c1cc(NC(=O)c2cc(NC(=O)c3cc(NC(=O)c4nc(NC(=O)[C@H](N)CCNC(=O)c5cc(NC(=O)c6cc(NC(=O)c7cc(NC(=O)c8nccn8C)cn7C)cn6C)cn5C)cn4C)cn3C)cn2C)cn1C [Polyamide 1, ImPyPyPy-2-(R)^H2Nγ-ImPyPyPy∼NHMe∼IPA]
Weight loss (male C57BL/6J mice [1]): significant weight loss only at 10 mg/kg
Liver lesions by histopathology (in words) (male C57BL/6J mice [2]; single sc dose 3 mg/kg): Mild hepatocellular necrosis and apoptosis
Kidney lesions by histopathology (in words) (male C57BL/6J mice [2]; single sc dose 10 mg/kg): Milder tubular regeneration and karyomegaly
Liver lesions by histopathology (in words) (male C57BL/6J mice [2]; single sc dose 10 mg/kg): Mild hepatocellular necrosis and apoptosis
Elevation of serum markers of liver and kidney damage (in words) (male C57BL/6J mice [3]): significant elevation of AST, ALT, and total bilirubin at 10 mg/kg; also recorded: moderate elevation of ALT at 3 mg/kg; also recorded: Elevation of creatinine and blood urea nitrogen (BUN) was not observed for any dose level
Kidney lesions by histopathology (in words) (male C57BL/6J mice [4]): mild variable tubular attenuation, karyomegaly, and epithelial necrosis and apoptosis
Liver lesions by histopathology (in words) (male C57BL/6J mice [4]): mild multifocal hepatocellular necrosis and apoptosis
Alteration of liver and kidney serum markers (in words) (male C57BL/6J mice [5]): elevated AST and ALT
Cellular level of p53 protein (p53 [6]): increases
Effect on cellular p53 protein (p53 [7]): increase cellular p53 protein
Growth of LNCaP xenografts (LNCaP xenografts): suppress the growth of LNCaP xenografts
